These results are taken from ChEMBL document CHEMBL3593207, “Imidazole clubbed 1,3,4-oxadiazole derivatives as potential antifungal agents” (2015).

In brackets after ≈: the same amount, converted by molar mass.

Assay type in all cases: functional
Test [1] has as its system Candida albicans. The test can be described thus: Inhibition of ergosterol biosynthesis in Candida albicans 2779 assessed as ergosterol content after 16 hrs by spectrophotometer analysis. Also on record: scale not given: the % may be the effect or the level left. The procedure, abridged:
(§1)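 Cells were pelleted, washed, weighed wet, and saponified in 3 mL 25% alcoholic KOH at 85 °C for 1 h. Sterols were extracted with 1 mL water plus 3 mL n-heptane. Ergosterol content is expressed relative to untreated control cells.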

Test [2] relates to Candida albicans. Briefly: Antifungal activity against clinical isolates of Candida albicans 2323 by broth microdilution assay. In a few lines:
(§2)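 CLSI M27-A3 broth microdilution. Compounds diluted to 1 mg/ml in 1% DMSO. Fluconazole (1 mg/ml) served as positive control, 1% DMSO as vehicle control, with media and culture controls. Triplicate at each concentration, repeated thrice. Inocula came from YPDA stocks subcultured in broth for 48 h at 37 °C.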
(Dilution methods test growth across graded concentrations, often in twofold steps.)

Test [3] relates to Candida albicans. The test can be described thus: Inhibition of ergosterol biosynthesis in Candida albicans 2323 assessed as ergosterol content after 16 hrs by spectrophotometer analysis. Also on record: scale not given: the % may be the effect or the level left. In a few lines: as §1
Test [4] concerns Candida albicans. The test can be described thus: Antifungal activity against Candida albicans ATCC 10261 by broth microdilution assay. The procedure, abridged:
as §2

Test [5] deals with Candida tropicalis. The test can be described thus: Antifungal activity against clinical isolates of Candida tropicalis 2356 after 48 hrs by disc diffusion assay. In a few lines:
(§3)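 Cells grown in YPD were mixed at 10^3 cells/ml into molten agar (about 40 °C) and poured into plates. Test compound at 1/2×MIC, MIC and 2×MIC was spotted on filter discs on the set agar, with fluconazole and 1% DMSO as positive and vehicle controls. Plates were incubated 48 h at 37 °C, then inhibition zone diameters were recorded in mm.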
Background: Agar diffusion results depend on both activity and mobility in agar.

Test [6] has as its system Candida tropicalis. Briefly: Inhibition of ergosterol biosynthesis in Candida tropicalis 2356 assessed as ergosterol content after 16 hrs by spectrophotometer analysis. The arrangement: scale not given: the % may be the effect or the level left. The procedure, abridged: as §1
Test [7] relates to Candida albicans. The test can be described thus: Inhibition of ergosterol biosynthesis in Candida albicans ATCC 10261 assessed as ergosterol content after 16 hrs by spectrophotometer analysis. Also on record: scale not given: the % may be the effect or the level left. In a few lines: as §1
For test [8], the system named is Candida albicans. Briefly: Inhibition of ergosterol biosynthesis in Candida albicans 2367 assessed as ergosterol content after 16 hrs by spectrophotometer analysis. The arrangement: scale not given: the % may be the effect or the level left. The procedure, abridged: as §1
Test [9] deals with Candida albicans. The test can be described thus: Antifungal activity against clinical isolates of Candida albicans 2367 by broth microdilution assay. In a few lines: as §2
The test system of test [10] is Candida tropicalis. Briefly: Antifungal activity against clinical isolates of Candida tropicalis 2356 by broth microdilution assay. The procedure, abridged:
as §2

Test [11] has as its system Candida tropicalis. The test can be described thus: Inhibition of ergosterol biosynthesis in Candida tropicalis 2029 assessed as ergosterol content after 16 hrs by spectrophotometer analysis. Also on record: scale not given: the % may be the effect or the level left. The procedure, abridged: as §1
For test [12], the system named is Candida tropicalis. Briefly: Antifungal activity against clinical isolates of Candida tropicalis 2029 by broth microdilution assay. The procedure, abridged:
as §2

Test [13] relates to Candida albicans. Briefly: Antifungal activity against clinical isolates of Candida albicans 2779 by broth microdilution assay. The procedure, abridged: as §2
Test [14] concerns Candida tropicalis. Briefly: Antifungal activity against Candida tropicalis ATCC 750 by broth microdilution assay. The procedure, abridged: as §2
Test [15] has as its system Candida albicans. Briefly: Antifungal activity against clinical isolates of Candida albicans 2367 after 48 hrs by disc diffusion assay. In a few lines: as §3
The subject of test [16] is Candida albicans. Briefly: Antifungal activity against clinical isolates of Candida albicans 2323 after 48 hrs by disc diffusion assay. The procedure, abridged: as §3
Test [17] deals with Candida albicans. Briefly: Antifungal activity against Candida albicans ATCC 10261 after 48 hrs by disc diffusion assay. In a few lines:
as §3

The subject of test [18] is Candida tropicalis. Briefly: Antifungal activity against clinical isolates of Candida tropicalis 2029 after 48 hrs by disc diffusion assay. The procedure, abridged:
as §3

Test [19] deals with Candida tropicalis. Briefly: Inhibition of ergosterol biosynthesis in Candida tropicalis ATCC 750 assessed as ergosterol content after 16 hrs by spectrophotometer analysis. The arrangement: scale not given: the % may be the effect or the level left. The procedure, abridged:
as §1

Test [20] has as its system Candida tropicalis. The test can be described thus: Antifungal activity against Candida tropicalis ATCC 750 after 48 hrs by disc diffusion assay. The procedure, abridged:
as §3

Test [21] concerns Candida albicans. The test can be described thus: Antifungal activity against clinical isolates of Candida albicans 2779 after 48 hrs by disc diffusion assay. In a few lines: as §3

As to `OC(Cn1cncn1)(Cn1cncn1)c1ccc(F)cc1F` [FLUCONAZOLE], the Activity in the test with Candida albicans [1], in the test with Candida albicans [3], in the test on Candida tropicalis [6], in the test with Candida albicans [7], in the test on Candida albicans [8] and with Candida tropicalis [11] was 100% throughout. Also, in the test with Candida tropicalis [19], the Activity was 100%. For the same molecule, the MIC in the test on Candida albicans [2] turned out to be 32 µg/mL (≈ 104 µM); against Candida albicans [4], 8 µg/mL (≈ 26.1 µM); with Candida albicans [9], 16 µg/mL (≈ 52.2 µM); in the test on Candida tropicalis [10], 62 µg/mL (≈ 202 µM); with Candida tropicalis [12], 32 µg/mL (≈ 104 µM); with Candida albicans [13] it was 32 µg/mL (≈ 104 µM). Moreover, in the test with Candida tropicalis [14], the MIC came out at 16 µg/mL (≈ 52.2 µM). The “inhibition zone (IZ)” value worked out at 8 mm in the test with Candida tropicalis [5]; 10 mm in the test with Candida albicans [15]; 9 mm with Candida albicans [16]; 11 mm in the test on Candida albicans [17]; 11 mm in the test with Candida tropicalis [18]; 16 mm in the test on Candida tropicalis [20]. Also, the “inhibition zone (IZ)” value in the test on Candida albicans [21] worked out at 13 mm.

A word on the MIC: it is the smallest concentration in the dilution series that meets the test's criterion for growth inhibition.
